Activity calls are given as the source filed them. No cut-off for these calls is given here.

What all share (assay type): functional, cell-based
The subject of assay [1] is AGS. The experiment in a line: Cytotoxicity against human AGS cells by MTS colorimetric assay. In short, it runs like this: (§1)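 Cells grown in DMEM with 10% fetal calf serum and seeded 24 h before treatment. Viability read by MTS colorimetric assay after 72 h compound exposure. IC50 taken as mean concentration giving 50% growth inhibition from replicate values.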
On the technique in general: Formazan colour is commonly taken as a measure of viable cells.

Assay [2] has as its system DLD-1. The experiment in a line: Cytotoxicity against human DLD1 cells by MTS colorimetric assay. Summed up: as §1
A short description of assay [3]: (§2) Cytotoxicity against human HA59T cells by MTS colorimetric assay. Summed up: as §1
The test system of assay [4] is HepG2. The experiment in a line: Cytotoxicity against human HepG2 cells by MTS colorimetric assay. In short, it runs like this:
as §1

The test system of assay [5] is AGS. The experiment in a line: Cytotoxicity against human AGS cells upto 30 uM by MTS colorimetric assay. Summed up:
(§3)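 Cells grown in DMEM with 10% fetal calf serum, seeded and cultured 24 h, then exposed to test compounds for 72 h. Viability read by MTS colorimetric assay.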

Assay [6] concerns DLD-1. As to the kind of experiment: Cytotoxicity against human DLD1 cells upto 30 by MTS colorimetric assay. Summed up:
as §3

Assay [7] concerns HA59T. As to the kind of experiment: Cytotoxicity against human HA59T cells upto 30 by MTS colorimetric assay. In short, it runs like this:
as §3

Assay [8] has as its system HepG2. The experiment in a line: Cytotoxicity against human HepG2 cells upto 30 by MTS colorimetric assay. In short, it runs like this:
as §3

Assay [9] concerns HA59T. The description is as §2. In short, it runs like this: as §1

What is called IC50 is the concentration needed to halve the response being measured. Regarding `c1ccc2c(c1)C[C@H]1NCCc3cc4c(c-2c31)OCO4` [ANONAINE], the IC50 in assay [1] came to 8.6 µM; in assay [2] it was 28.9 µM; in assay [3], 16.4 µM; in assay [4] it was 20.8 µM.

Take `COc1ccc2c(c1O)-c1nccc(C)c1C2=O`: the IC50 in assay [1] was more than 30 µM; in [2], more than 30 µM; in [3], 21.7 µM; in assay [4], more than 30 µM.

For the compound `COc1cc2c(cc1O)C[C@@H]1NCCc3cc(O)c(OC)c-2c31`, the result in assay [5], in assay [6], in assay [7] and in assay [8] was inactive.

As for `CC1=CCC[C@@H]2[C@@](C)(CCC3=CC(=O)O[C@@H]3O)[C@H](C)CC[C@@]12C`, the IC50 in assay [1] was 26.9 µM; in assay [2], more than 30 µM; in [3] it was 23.6 µM; in [4], more than 30 µM.

Turning to `COc1cc2c(cc1O)[C@@H]1Cc3ccc(O)c(OC)c3CN1CC2`, the outcome in assay [5], in [6], in [7] and in assay [8] was inactive.

As for `C[C@@H]1CC[C@@]2(O)[C@H](CC[C@H](O)C2(C)C)[C@@]1(C)CCC1=CC(=O)O[C@@H]1O`, the result in assay [1], in assay [2], in assay [9] and in [4] was inactive.

The values are drawn from ChEMBL document CHEMBL1155617, “Cytotoxic constituents of Polyalthia longifolia var. pendula” (J Nat Prod, 2000).
